{"source": "ChEMBL document CHEMBL4414568", "about": "“Development of Novel Irreversible Pyruvate Kinase M2 Inhibitors” (J Med Chem, 2019)", "key": {"NCI-H157 [1]": {"test_system": "NCI-H157", "test": "Antiproliferative activity against human NCI-H157 cells assessed as reduction in cell viability incubated for 24 hrs by MTT assay", "type": "functional, cell-based", "details": "NCI-H157, 24 h", "outline": "(§1)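 Cells seeded at 3,500 per well in 10% FBS and left overnight, then exposed to test agent or vehicle in 5% FBS for 24 h. MTT added for 1 h, then medium swapped for DMSO and absorbance read at 560 nm. Viability given as percent of vehicle-treated control. Run in triplicate.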"}, "NCI-H1975": {"test_system": "NCI-H1975", "test": "Antiproliferative activity against human NCI-H1975 cells harboring EGFR mutant assessed as reduction in cell viability incubated for 24 hrs by MTT assay", "type": "functional, cell-based", "details": "NCI-H1975, 24 h", "outline": "as §1"}, "PC-9 [2]": {"test_system": "PC-9", "test": "Antiproliferative activity against human PC9 cells harboring EGFR mutant assessed as reduction in cell viability incubated for 24 hrs by MTT assay", "type": "functional, cell-based", "details": "PC-9, 24 h", "outline": "as §1"}, "MDA-MB-231": {"test_system": "MDA-MB-231", "test": "Antiproliferative activity against human MDA-MB-231 cells assessed as reduction in cell viability incubated for 24 hrs by MTT assay", "type": "functional, cell-based", "details": "MDA-MB-231, 24 h", "outline": "as §1"}, "PC-3": {"test_system": "PC-3", "test": "Antiproliferative activity against human PC3 cells assessed as reduction in cell viability incubated for 24 hrs by MTT assay", "type": "functional, cell-based", "details": "PC-3, 24 h", "outline": "as §1"}, "NCI-H157 [3]": {"test_system": "NCI-H157", "test": "Antiproliferative activity against human NCI-H157 cells expressing wild type EGFR assessed as reduction in cell viability incubated for 24 hrs by MTT assay", "type": "functional, cell-based", "details": "NCI-H157, 24 h", "outline": "as §1"}, "Pyruvate kinase PKM [4]": {"molecular_target": "T1, Pyruvate kinase PKM (Homo sapiens, UniProt P14618)", "test": "Inhibition of PKM2 in human PC9 cells assessed as down regulation of EGFR expression incubated for 24 hrs by Western blot analysis", "type": "cell-based", "outline": "(§2)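 PC-9 cells seeded at 5 × 10^5 cells/mL; after 24 h given 0–1 µM compound or DMSO for 24 h. Lysates run on 10% SDS-PAGE, transferred to nitrocellulose, probed for PKM2, EGFR, p-STAT3, STAT3, p-β-catenin, β-catenin and β-actin with HRP secondaries, ECL detection.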"}, "Pyruvate kinase PKM [5]": {"molecular_target": "T1, Pyruvate kinase PKM", "test": "Inhibition of PKM2 in human PC9 cells assessed as reduction in STAT3 phosphorylation at 0.5 uM incubated for 24 hrs by Western blot analysis", "type": "cell-based", "outline": "as §2"}, "[6]": {"molecular_target": "Alpha-enolase (Homo sapiens) (UniProt P06733)", "sequence (P06733 whole entry)": "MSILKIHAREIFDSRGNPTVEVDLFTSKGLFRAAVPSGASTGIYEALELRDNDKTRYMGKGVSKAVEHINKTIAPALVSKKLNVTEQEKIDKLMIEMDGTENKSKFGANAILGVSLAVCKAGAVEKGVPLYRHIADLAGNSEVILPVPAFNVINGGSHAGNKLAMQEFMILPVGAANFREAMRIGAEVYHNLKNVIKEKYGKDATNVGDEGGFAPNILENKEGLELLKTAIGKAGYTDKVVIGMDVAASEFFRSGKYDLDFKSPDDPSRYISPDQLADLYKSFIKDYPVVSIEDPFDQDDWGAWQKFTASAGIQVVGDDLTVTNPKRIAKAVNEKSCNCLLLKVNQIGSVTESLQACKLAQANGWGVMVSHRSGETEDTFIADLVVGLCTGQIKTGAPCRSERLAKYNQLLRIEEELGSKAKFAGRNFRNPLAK", "test": "Binding affinity to ENOA in human PC9 cells incubated for 1 hr by ABPP-SILAC assay", "type": "cell-based", "outline": "(§3)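 PC-9 cells passaged at least six times in SILAC DMEM with 10% dialyzed FBS plus 100 µg/mL light or 13C/15N-labeled Arg/Lys. Heavy cells got ABPP probe (1 µM) and light cells DMSO, 1 h at 37 °C. Cells mixed 1:1, sonicated, spun at 100,000g, protein normalized to 1 mg/mL. Click biotin-azide, streptavidin bead pulldown 16 h at 4 °C, SDS-PAGE, on-bead trypsin digestion, LC-MS/MS.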"}, "[7]": {"test": "Toxicity in athymic nude mouse xenografted with human PC9 cells assessed as reduction in body weight at 10 mg/kg, ip administered once daily for 25 days measured during compound dosing", "type": "organism-based", "details": "in vivo, 600 h", "outline": "(§4)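 Female nude mice, 6 weeks old, given s.c. 1 × 10^6 PC-9 cells in Matrigel (1:1). From day 7, once-daily i.p. vehicle or 10 mg/kg compound in sterile water with 0.5% methylcellulose and 0.1% Tween-80, n = 8 per group, for 25 days. Tumor volume and body weight followed, tumors weighed at end.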"}, "[8]": {"molecular_target": "L-lactate dehydrogenase A chain (Homo sapiens) (UniProt P00338)", "test": "Binding affinity to LDHA in human PC9 cells incubated for 1 hr by ABPP-SILAC assay", "type": "cell-based", "outline": "as §3"}, "PC-9 [9]": {"test_system": "PC-9", "test": "Effect on basal extracellular acidification rate in human PC9 cells at 0.25 to 1 uM measured after 4 hrs in absence of glucose by seahorse XF96 flux analyser based assay", "type": "cell-based", "details": "pc-9, 4 h", "outline": "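PC-9 cells, 5 × 10^4 per well, seeded 24 h ahead, then treated with DMSO or compound at 0.25, 0.5 or 1 µM for 4 h at 37 °C. Cells held 1 h without CO2 in glycolysis medium. Seahorse glycolysis stress test with serial injections of 10 mM glucose, oligomycin and 50 mM 2-DG; ECAR and OCR recorded together. Six wells per point.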"}, "PC-9 [10]": {"test_system": "PC-9", "test": "Antitumor activity against human PC9 cells xenografted in athymic nude mouse assessed as reduction in tumor growth at 10 mg/kg, ip administered once daily for 25 days measured post-last dose by caliper method", "type": "functional, organism-based", "outline": "as §4"}, "[11]": {"molecular_target": "T2, Malate dehydrogenase, mitochondrial (Homo sapiens) (UniProt P40926)", "T2 sequence (whole entry)": "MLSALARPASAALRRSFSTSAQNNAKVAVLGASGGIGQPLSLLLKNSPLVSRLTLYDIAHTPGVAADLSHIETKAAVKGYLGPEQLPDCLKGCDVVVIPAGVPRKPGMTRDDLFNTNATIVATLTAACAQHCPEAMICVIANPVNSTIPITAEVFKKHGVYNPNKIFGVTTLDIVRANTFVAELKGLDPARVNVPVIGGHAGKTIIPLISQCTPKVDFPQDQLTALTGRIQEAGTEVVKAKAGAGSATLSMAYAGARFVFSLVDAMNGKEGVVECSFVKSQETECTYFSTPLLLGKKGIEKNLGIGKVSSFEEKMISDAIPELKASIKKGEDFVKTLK", "test": "Binding affinity to MDHM in human PC9 cells incubated for 1 hr by ABPP-SILAC assay", "type": "cell-based", "outline": "as §3"}, "Pyruvate kinase PKM [12]": {"molecular_target": "T1, Pyruvate kinase PKM", "test": "Inhibition of PKM2 in human PC9 cells assessed as reduction in STAT3 expression incubated for 24 hrs by Western blot analysis", "type": "cell-based", "outline": "as §2"}, "[13]": {"molecular_target": "T3, Phosphoglycerate kinase 1 (Homo sapiens) (UniProt P00558)", "T3 sequence (whole entry)": "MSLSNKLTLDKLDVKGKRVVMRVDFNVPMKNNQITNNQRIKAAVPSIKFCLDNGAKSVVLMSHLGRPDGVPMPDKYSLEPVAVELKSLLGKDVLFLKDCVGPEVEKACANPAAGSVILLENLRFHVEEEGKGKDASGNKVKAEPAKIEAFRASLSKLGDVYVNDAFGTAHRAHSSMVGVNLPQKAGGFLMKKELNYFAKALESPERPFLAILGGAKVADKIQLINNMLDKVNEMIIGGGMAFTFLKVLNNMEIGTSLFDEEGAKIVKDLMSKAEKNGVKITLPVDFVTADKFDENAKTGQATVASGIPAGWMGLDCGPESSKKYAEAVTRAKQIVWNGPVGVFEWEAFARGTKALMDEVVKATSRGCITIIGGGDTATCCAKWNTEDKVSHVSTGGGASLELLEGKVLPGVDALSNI", "test": "Binding affinity to PGK1 in human PC9 cells incubated for 1 hr by ABPP-SILAC assay", "type": "cell-based", "outline": "as §3"}, "Pyruvate kinase PKM [14]": {"molecular_target": "T1, Pyruvate kinase PKM", "test": "Inhibition of recombinant human N-terminal His-tagged PKM1 expressed in Escherichia coli at 0.125 to 0.5 uM using PEP as substrate incubated for 20 mins by OxiRed probe-based colorimetric analysis", "outline": "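Recombinant PKM1 or PKM2 incubated with compound at room temperature for 20 min. Remaining activity measured by the same colorimetric kit: PEP + […], PK then pyruvate oxidase, H2O2 read-out. n = 3.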"}, "Pyruvate kinase PKM [15]": {"molecular_target": "T1, Pyruvate kinase PKM", "test": "Inhibition of PKM2 in human PC9 cells assessed as reduction in beta-catenin phosphorylation at 0.5 uM incubated for 24 hrs by Western blot analysis", "type": "cell-based", "outline": "as §2"}}, "note": "pIC50: −log10 of the molar value. Activity calls are given as the source filed them. The rule behind the calls is not given here.", "data": [{"smiles": "C#CC(=O)Nc1ccc(-n2nc(CCC(=O)NC)cc2-c2ccc(-c3ccc(C(F)(F)F)cc3)cc2)cc1", "values": [{"measurement": "pIC50", "setting": "NCI-H157 [1]", "result": "< 5.70"}, {"measurement": "pIC50", "setting": "NCI-H1975", "result": 6.00}, {"measurement": "pIC50", "setting": "PC-9 [2]", "result": 6.30}, {"measurement": "pIC50", "setting": "MDA-MB-231", "result": 7.00}, {"measurement": "pIC50", "setting": "PC-3", "result": 6.22}, {"measurement": "pIC50", "setting": "NCI-H157 [3]", "result": "< 5.70"}, {"measurement": "inhibition", "setting": "Pyruvate kinase PKM [4]", "result": "Dose-dependent effect"}, {"measurement": "inhibition", "setting": "Pyruvate kinase PKM [5]", "result": "inactive"}, {"measurement": "Activity", "setting": "[6]", "result": "Active"}, {"measurement": "Activity", "setting": "[7]", "result": "Non-Toxic"}, {"measurement": "Activity", "setting": "[8]", "result": "Active"}, {"measurement": "Activity", "setting": "PC-9 [9]", "result": "Non-Toxic"}, {"measurement": "Activity", "setting": "PC-9 [10]", "result": "Active"}, {"measurement": "Activity", "setting": "[11]", "result": "Active"}, {"measurement": "inhibition", "setting": "Pyruvate kinase PKM [12]", "result": "Dose-dependent effect"}, {"measurement": "Activity", "setting": "[13]", "result": "Active"}, {"measurement": "inhibition (INH)", "setting": "Pyruvate kinase PKM [14]", "result": "Not Active"}, {"measurement": "inhibition", "setting": "Pyruvate kinase PKM [15]", "result": "inactive"}]}]}
